# From PubChem
# Hep lipid drop: hepatic lipid droplet formation modulation. AML12 mouse hepatocytes, oleate lipid droplets, BODIPY imaging. inhibition, % at 6.5 µM. 0.4% of 240,000 active;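 active = lipid droplet intensity inhibited by at least 50%, with more than 500 cells counted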
#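 Assay system: AML12 hepatocytes (mouse) / Also added: 100 µM oleic acid challenge / Times: overnight treatment with compound plus oleate / Detection: high-content imaging of BODIPY-stained droplets and DAPI nuclei / Evaluation: % inhibition of lipid droplet signal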
# MEKK2 WT-MEK5: raises or lowers MEK5 binding to wildtype human MEKK2 PB1 domain. AID 1531. 1.1% of 290,000 active. Q9Y2U5. binding response (% of control), % at 10 µM. bead flow cytometry, Alexa488-MEK5 binding to MEKK2 WT; actives lie on both sides; in the data active = binding response below about 67% or above about 130%
# MEKK2 mut-MEK5: signal of MEK5 binding to mutant human MEKK2 PB1 domain; bead flow cytometry, Alexa488-MEK5 binding to MEKK2 mutant; percent response, % at 10 µM; 0.35% of 290,000 active; AID 1530; in the data active = percent response above about 24%, passing the limit was not always enough
# MEKK3 PB1 HTS: MEKK3-MEK5 PB1 interaction, increase or decrease. Q99759. bead-based flow cytometry, Alexa488-MEK5 binding to MEKK3; actives lie on both sides; 0 = blocked by unlabeled MEK5, 100 = vehicle. binding response (% of control), % at 10 µM. 1.4% of 290,000 active. AID 1529;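 active = binding response more than 3 SD above or below the average of its plate-row segment, actives on both sides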;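 note: Alexa488 bead fluorescence after subtracting the streptavidin-only scavenger bead signal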
# Target sequence (Q99759 whole entry, looked up): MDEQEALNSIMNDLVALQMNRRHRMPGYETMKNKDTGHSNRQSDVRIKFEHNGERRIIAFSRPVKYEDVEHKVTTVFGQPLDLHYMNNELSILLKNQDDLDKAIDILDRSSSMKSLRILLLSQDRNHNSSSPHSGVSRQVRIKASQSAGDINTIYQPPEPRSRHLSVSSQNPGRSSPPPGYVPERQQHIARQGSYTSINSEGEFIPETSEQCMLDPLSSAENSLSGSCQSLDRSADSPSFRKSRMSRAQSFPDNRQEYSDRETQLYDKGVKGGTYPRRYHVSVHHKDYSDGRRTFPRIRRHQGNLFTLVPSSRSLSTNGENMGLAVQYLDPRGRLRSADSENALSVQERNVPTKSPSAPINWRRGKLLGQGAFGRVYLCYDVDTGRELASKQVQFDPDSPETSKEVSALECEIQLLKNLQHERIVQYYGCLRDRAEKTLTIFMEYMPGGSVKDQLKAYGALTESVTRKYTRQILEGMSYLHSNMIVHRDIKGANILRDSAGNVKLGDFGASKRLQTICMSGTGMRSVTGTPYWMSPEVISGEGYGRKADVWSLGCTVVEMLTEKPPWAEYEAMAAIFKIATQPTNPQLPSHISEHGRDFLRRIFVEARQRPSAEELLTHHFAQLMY
# MEKK2wt confirm: raises or lowers MEK5 binding to wildtype human MEKK2, retest. AID 1892. bead flow cytometry, Alexa488-MEK5 binding to MEKK2 WT; actives lie on both sides. shares compounds with MEKK3 PB1 HTS. binding response (% of control), % at 10 µM. 2.4% of 5,900 active; in the data active = binding response below about 16% or above about 210%; inactive = in between
# MEKK2mut-MEK5: signal of MEK5 binding to mutant human MEKK2, retest; 2% of 5,900 active; percent response, % at 10 µM; bead flow cytometry, Alexa488-MEK5 binding to MEKK2 mutant; shares compounds with MEKK3 PB1 HTS; in the data active = percent response mostly above about 71%, no sharp cut-off; inactive = mostly below about 38%;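 note: higher means compound restores mutant binding toward wildtype level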
# MEKK3 confirm: confirmation of inhibitors of MEK5 binding to human MEKK3. 1.8% of 5,900 active. bead flow cytometry, Alexa488-MEK5 binding to MEKK3; active compounds read low. shares compounds with MEKK3 PB1 HTS. binding response (% of control), % at 10 µM. AID 1894;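 active = binding response below 72% of control, or above a set upper limit, though filed actives all read lower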;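 note: 100% = DMSO only wells and 0% = binding blocked by excess unlabeled MEK5; lower values mean stronger disruption of MEK5 binding to MEKK3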
# The depositor's hits bear a star; nt = no result given; [ ] = dose if it differs, or a comment. Sampled rows, rich in hits. Any-hit rate of the full collection: about 2.6%.
SMILES,Hep lipid drop,MEKK2 WT-MEK5,MEKK2 mut-MEK5,MEKK3 PB1 HTS,MEKK2wt confirm,MEKK2mut-MEK5,MEKK3 confirm
COc1ccc(NC(C)c2ccccc2)cc1 (stereo not drawn),17,94,-6,100,nt,nt,nt
O=S(=O)(NCc1ccc(F)cc1)c1ccc(-n2cccn2)cc1,-13,99,0,102,nt,nt,nt
COc1cccc(-c2nn(C)c3sc(C(=O)NCCCN(C)Cc4ccccc4)cc23)c1,-12,147*,22,106,146,46,105
O=C(COC(=O)COc1cccc(Br)c1)Nc1c(Cl)cccc1Cl,13,105,-1,105,nt,nt,nt
Cn1nc(C(C)(C)C)c([N+](=O)[O-])c1C(=O)NCCO,0,100,-3,95,nt,nt,nt
O=C(CN(c1cccc([N+](=O)[O-])c1)S(=O)(=O)c1ccccc1)N(Cc1ccccc1)Cc1ccccc1,4,111,1,137*,99,-10,99
O=C(NCC1CCN(Cc2ccc(F)cc2)CC1)C1CCCN(c2ncnc3c2nc2n3CCCCC2)C1 (stereo not drawn),-12,107,3,98,nt,nt,nt
O=C(Nc1ccccc1)/C(=C/c1cccnc1)NC(=O)c1ccco1,4,106,0,129*,102,2,102
CCOC(=O)c1ccc(NC(=O)CSc2nnc(C3CCCCC3)n2C)cc1,-28,96,7,126*,98,-2,97
CCOc1ccc(OCC(=O)Nc2ccc(OC)cc2[N+](=O)[O-])cc1,-1,51,-22,37*[inhibitor],101,1,101
O=c1c(Cl)c(Cl)cnn1-c1ccccc1,-20,108,1,133*,103,3,100
CCOC(=O)C1CCN(C(=O)CCc2nnc3ccc(N4CCC(C)CC4)nn23)CC1,2,99,2,98,nt,nt,nt
Cc1ccc(S(=O)(=O)c2c(C)cc(-c3ccccc3)[nH]c2=O)cc1,nt,134*,7,143*,102,-1,103
CN(Cc1ccccc1)C(=O)CN1C(=O)NC(C)(c2ccc(Cl)cc2)C1=O (stereo not drawn),6,99,-1,101,nt,nt,nt
Cn1cc(/C=N\NC(=O)C2COc3ccccc3O2)c2ccccc21 (stereo not drawn),-3,108,4,109,nt,nt,nt
Cc1ccc(NS(=O)(=O)c2cc([N+](=O)[O-])ccc2NNC(=S)Nc2cccc(Cl)c2)c(C)c1,-38,68,-2,136*,87,-7,93
O=C(COC(=O)CCC(=O)c1ccc(F)cc1)NCc1ccco1,5,87,-8,74*[inhibitor],102,-5,101
CCOC(=O)c1c(-c2ccc(OC)cc2)csc1/N=C/N(C)C,5,105,0,136*,99,-5,97
COc1ccccc1N1CCN(C(=O)NCc2cccc(C(F)(F)F)c2)CC1,42,103,-4,103,nt,nt,nt
O=C(N/N=C/c1ccc(O)cc1)c1cc[n+](Cc2ccccc2)cc1,5,107,10,95,nt,nt,nt
COc1ccc(-c2nn(-c3ccccc3)cc2CN(C)CCn2ccnc2C)c(F)c1,-20,57,-37,44*[inhibitor],90,-3,96
Cc1ccccc1C(=O)Nc1ccnn1C1CCN(C(C)Cc2ccccc2F)CC1 (stereo not drawn),-20,100,-5,95,nt,nt,nt
O=c1c(Cl)c(N2CCN(c3ccc(F)cc3)CC2)cnn1C12CC3CC(CC(C3)C1)C2,25,100,0,148*,119,18,110
CO/N=C/c1ccc(Oc2ccc(C)cc2)nc1,nt,114,26*,111,98,-3,100
CCCCN(CC)C(=O)Cc1ccccc1OC,nt,107,14,107,nt,nt,nt
SMILES,Hep lipid drop,MEKK2 WT-MEK5,MEKK2 mut-MEK5,MEKK3 PB1 HTS,MEKK2wt confirm,MEKK2mut-MEK5,MEKK3 confirm
Cc1nn(CC2CC2)c(=O)n1-c1cccc(Cl)c1,14,133,5,154*,97,-5,98
CCOC(=O)c1ccc(NC(=O)C(=O)NCc2ccncc2)cc1,14,24*[inhibitor],-15,19*[inhibitor],111,12,104
O=C(Cc1ccccc1F)Nc1nc(-c2ccc(F)c(F)c2)cs1,-29,103,2,105,nt,nt,nt
COc1ccc(-c2csc(NC(=O)COC(=O)c3ccco3)n2)cc1,-2,107,0,138*,105,1,103
Cc1cc(/C=C(\C#N)C(=O)NCc2ccco2)c(C)n1-c1ccc(C(=O)O)cc1,-3,104,0,113,nt,nt,nt
CCN(CC)CCCNC(=O)c1cc2c(-c3cccc(OC)c3)nn(C)c2s1,-28,120,13,101,nt,nt,nt
O=C(NC1CCN(Cc2ccccc2)C1)c1cc(COc2ccc(F)cc2F)on1 (stereo not drawn),-20,125,13,102,nt,nt,nt
COc1ccc(CC(=O)NC2CC(C)(C)NC(C)(C)C2)cc1,-9,92,-3,104,nt,nt,nt
O=C(NC1CCN(Cc2ccc(Cl)c(Cl)c2)CC1)c1ccccc1,3,115,16,111,nt,nt,nt
Cc1ccc(C(=O)C(C)OC(=O)Cn2[nH]c(=O)c3ccccc3c2=O)cc1C (stereo not drawn),0,104,8,103,nt,nt,nt
O=C(CNC(=O)C1CCCCC1)NNC(=O)c1ccccc1Br,8,100,-4,103,nt,nt,nt
O=C(COC(=O)COc1ccccc1)Nc1ccccc1OC(F)F,nt,85,-14,72*[inhibitor],105,5,101
Cc1cc(-c2nn(-c3ccccc3F)cc2CN2CCN(c3ccncc3)CC2)c(C)s1,-2,172*,41,106,185,56,112
CC1S/C(=C(\C#N)C(=O)NCc2ccco2)N(Cc2ccco2)C1=O (stereo not drawn),nt,38*[inhibitor],-34,49*[inhibitor],100,1,101
COc1cc(CC(=O)NCCc2ccc(S(N)(=O)=O)cc2)cc(OC)c1OC,6,102,-1,103,nt,nt,nt
Cn1c(-c2ccc(C=O)s2)nc2c3ccccc3c3ccccc3c21,-28,63*[inhibitor],-19,90,75,-12,94
CSc1nc2nc3c(cc2c(=O)n1-c1ccc(C)cc1)COC(C)(C)C3,2,116,29,129*,100,-2,104
COc1cc(CO)cc(Br)c1OCC(=O)Nc1cccc2ccccc12,17,97,0,100,nt,nt,nt
COc1ccccc1OCCNS(=O)(=O)c1ccc2oc3ccccc3c2c1,-29,109,3,138*,104,1,102
Cc1cccc(NC(=O)c2ccc(S(=O)(=O)C(F)F)cc2)c1C,24,103,-1,137*,109,0,104
Cc1cc(C)cc(NC(=S)Nc2cccc3cnccc23)c1,-4,140*,7,107,107,3,103
O=C(/C=C/c1ccc(Br)o1)NC(c1ccccc1)c1ccccc1,8,102,1,140*,97,-5,102
